Consider 1 compound from ChEMBL document CHEMBL5257020, “Discovery of a 9-mer Cationic Peptide (LTX-315) as a Potential First in Class Oncolytic Peptide” (J Med Chem, 2016).

Series [1] concerns the target T1, Cytochrome P450 3A4 (Homo sapiens, UniProt P08684). The series is described as follows: Inhibition of CYP3A4 in human liver microsomes using midazolam as substrate assessed as reduction in substrate hydroxylation incubated for 5 mins in presence of beta-NADPH measured by LC-MS/MS analysis. The class given is ADME, Microsome. Summed up: (§1)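 Pooled human liver microsomes (50 donors) in 100 mM phosphate, pH 7.4, with 2 mM β-NADPH. Protein 0.1 mg/mL (2A6, 2C8, 2C9, 2E1, 3A4) or 0.3 mg/mL (1A2, 2B6, 2C19, 2D6). Test article 0–100 μM final, preincubated ~37 °C 5 or 30 min before isoform-selective substrate. Quenched in methanol with internal standard. Metabolite measured by LC–MS/MS against standard curve. Duplicates, with selective inhibitor positive controls.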
A general note: Liver microsomes are a subcellular fraction often used to study metabolism.

Series [2] in a line: Stability in pooled and cryopreserved rat hepatocytes assessed as intrinsic clearance measured per 10^6 cells at 1 uM measured for 90 mins by LC-MS/MS analysis. The class given is ADME, cell-based, Hepatocyte. The following applies: read-out: CLH. In outline: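 Pooled cryopreserved hepatocytes at 0.5 million cells/mL, incubated at about 37 °C with 1 μM initial peptide. Supernatant after centrifugation analysed by LC–MS/MS (MRM) using a D-Trp7,9,10-substance P internal standard. Peak height was referenced to time zero, and t1/2 = −0.693/slope of ln concentration vs time. Clint = 0.693/t1/2 × Vinc per million cells. Testosterone, midazolam and 4-methylumbelliferone were the positive controls. Duplicates; mean of two experiments.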

The next series deals with Cytochrome P450 2A6 (Homo sapiens, UniProt P11509). Description: Inhibition of CYP2A6 in human liver microsomes using coumarin as substrate assessed as reduction in substrate hydroxylation incubated for 30 mins in presence of beta-NADPH measured by LC-MS/MS analysis. In kind it is ADME, Microsome. Summed up:
as §1

Series [3] concerns the target T2, Cytochrome P450 1A2 (Homo sapiens, UniProt P05177). The series is described as follows: Inhibition of CYP1A2 in human liver microsomes using as phenacetin substrate assessed as reduction in O-deethylation of phenacetin incubated for 30 mins in presence of beta-NADPH by LC-MS/MS analysis. The class given is ADME, Microsome. Summed up:
as §1

For series [4], the target named is T3, Cytochrome P450 2C9 (Homo sapiens, UniProt P11712). The series is described as follows: Inhibition of CYP2C9 in human liver microsomes using diclofenac as substrate assessed as reduction in substrate hydroxylation incubated for 5 mins in presence of beta-NADPH measured by LC-MS/MS analysis. The class given is ADME, Microsome. In outline:
as §1

Series [5] in a line: Stability in pooled and cryopreserved rat hepatocytes assessed as half life at 1 uM measured for 90 mins by LC-MS/MS analysis. The class given is ADME, cell-based, Hepatocyte. In outline:
(§2)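 Pooled cryopreserved rat or human hepatocytes, 0.5 million cells/mL, ~37 °C, peptide at 1 μM initial. Supernatants analysed by LC–MS/MS with peak height referenced to time zero. t1/2 = −0.693/slope of ln concentration vs time. Duplicate experiments. Testosterone, midazolam and 4-methylumbelliferone served as metabolic-competence controls.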

The target in series [6] is T4, Cytochrome P450 2E1 (Homo sapiens, UniProt P05181). Description: Inhibition of CYP2E1 in human liver microsomes using chlorzoxazone as substrate assessed as reduction in substrate hydroxylation incubated for 5 mins in presence of beta-NADPH measured by LC-MS/MS analysis. The class given is ADME, Microsome. Summed up:
as §1

For a further series, the target named is Cytochrome P450 2B6 (Homo sapiens, UniProt P20813). The series is described as follows: Inhibition of CYP2B6 in human liver microsomes using bupropion as substrate assessed as reduction in substrate hydroxylation incubated for 30 mins in presence of beta-NADPH measured by LC-MS/MS analysis. In kind it is ADME, Microsome. In outline: as §1
For series [7], the target named is T2, Cytochrome P450 1A2. The series is described as follows: Inhibition of CYP1A2 in human liver microsomes using as phenacetin substrate assessed as reduction in O-deethylation of phenacetin incubated for 5 mins in presence of beta-NADPH by LC-MS/MS analysis. In kind it is ADME, Microsome. In outline:
as §1

Series [8] is described as follows: Ratio of drug concentration in Beagle dog blood to plasma measured after 60 mins by LC-MS/MS analysis. The class given is ADME, cell-free, Canis lupus familiaris. In outline:
(§3)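 Pooled fresh whole blood (≥3 male and 3 female human, beagle dog or rat donors) spiked to 200 ng/mL. Incubated ~37 °C on rotary mixer over 0–120 min. Hematocrit determined. Blood and plasma analysed by LC–MS/MS. Blood/plasma ratio = Cb/C. Cell association = {[C(1 − H)]/Cb} × 100. Values at 60 min, mean of two independent measurements.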

Series [9] is described as follows: Protein binding in human plasma assessed as bound fraction at 200 to 1000 ng/ml incubated for 20 hrs in presence of AEBSF by LC-MS/MS analysis. The class given is ADME, cell-free. Particulars: dose 200-1000 ng/ml, read-out: PPB. In outline: (§4)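 Pooled plasma (human volunteers; Han Wistar rat; Beagle dog) containing AEBSF 1 mg/mL. Spiked to 200, 500 or 1000 ng/mL final, in duplicate. Ultracentrifuged 45 000 rpm, 37 °C, 20 h. Supernatant quantified by LC–MS/MS. % bound = [(C − CS)/C] × 100. Values are upper limits because of residual degradation.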

A short description of series [10]: Half life in human plasma measured by RP-HPLC analysis. The class given is ADME, cell-free.
For series [11], the target named is T4, Cytochrome P450 2E1. Description: Inhibition of CYP2E1 in human liver microsomes using chlorzoxazone as substrate assessed as reduction in substrate hydroxylation incubated for 30 mins in presence of beta-NADPH measured by LC-MS/MS analysis. In kind it is ADME, Microsome. Summed up: as §1
The next series addresses Cytochrome P450 2C8 (Homo sapiens, UniProt P10632). The series is described as follows: Inhibition of CYP2C8 in human liver microsomes using paclitaxel as substrate assessed as reduction in substrate hydroxylation incubated for 30 mins in presence of beta-NADPH measured by LC-MS/MS analysis. The class given is ADME, Microsome. Summed up: as §1
For a further series, the target named is Cytochrome P450 2C19 (Homo sapiens, UniProt P33261). Description: Inhibition of CYP2C19 in human liver microsomes using (S)-mephenytoin as substrate assessed as reduction in substrate hydroxylation incubated for 30 mins in presence of beta-NADPH measured by LC-MS/MS analysis. The class given is ADME, Microsome. In outline:
as §1

In series [12] the target is T3, Cytochrome P450 2C9. Description: Inhibition of CYP2C9 in human liver microsomes using diclofenac as substrate assessed as reduction in substrate hydroxylation incubated for 30 mins in presence of beta-NADPH measured by LC-MS/MS analysis. In kind it is ADME, Microsome. In outline:
as §1

The nature of series [13]: Stability in pooled and cryopreserved human hepatocytes assessed as half life at 1 uM measured for 90 mins by LC-MS/MS analysis. In kind it is ADME, cell-based, Hepatocyte. Summed up:
as §2

In series [14] the target is T1, Cytochrome P450 3A4. The series is described as follows: Inhibition of CYP3A4 in human liver microsomes using testosterone as substrate assessed as reduction in substrate hydroxylation incubated for 30 mins in presence of beta-NADPH measured by LC-MS/MS analysis. The class given is ADME, Microsome. Summed up: as §1
The nature of series [15]: Drug uptake in Beagle dog Red blood cells at 60 mins by LC-MS/MS analysis. The class given is ADME, cell-based, Canis lupus familiaris. Particulars: erythrocyte, 1 h. In outline:
as §3

A further series addresses Cytochrome P450 2D6 (Homo sapiens, UniProt P10635). Description: Inhibition of CYP2D6 in human liver microsomes using bufuralol as substrate assessed as reduction in substrate hydroxylation incubated for 5 mins in presence of beta-NADPH measured by LC-MS/MS analysis. The class given is ADME, Microsome. Summed up:
as §1

Series [16] is described as follows: Protein binding in Beagle dog plasma assessed as bound fraction at 200 to 1000 ng/ml incubated for 20 hrs in presence of AEBSF by LC-MS/MS analysis. In kind it is ADME, cell-free, Canis lupus familiaris. Particulars: dose 200-1000 ng/ml, read-out: PPB. Summed up: as §4
The nature of series [17]: Drug recovery in human plasma incubated for 20 hrs in presence of serine protease inhibitor AEBSF (reference value: 176 ng/ml). In kind it is ADME, cell-free.
Series [18] can be described thus: Drug uptake in rat Red blood cells at 60 mins by LC-MS/MS analysis. The class given is ADME, cell-based. The following applies: erythrocyte, 1 h. In outline:
as §3

Series [19] is described as follows: Ratio of drug concentration in human blood to plasma measured after 60 mins by LC-MS/MS analysis. In kind it is ADME, cell-free. In outline: as §3

SMILES strings stand for the structures. Where a SMILES comes first, the peptide text is derived from it. [ ]: non-standard residue; d: D form. ξ: configuration not given here. ξDip = NC(C(=O)O)C(c1ccccc1)c1ccccc1 Some results are limits rather than exact numbers.

The term IC50 denotes the concentration at which inhibition is half-maximal. The term half-life denotes how long it takes for the measured level to halve.

T2 sequence (P05177 whole entry): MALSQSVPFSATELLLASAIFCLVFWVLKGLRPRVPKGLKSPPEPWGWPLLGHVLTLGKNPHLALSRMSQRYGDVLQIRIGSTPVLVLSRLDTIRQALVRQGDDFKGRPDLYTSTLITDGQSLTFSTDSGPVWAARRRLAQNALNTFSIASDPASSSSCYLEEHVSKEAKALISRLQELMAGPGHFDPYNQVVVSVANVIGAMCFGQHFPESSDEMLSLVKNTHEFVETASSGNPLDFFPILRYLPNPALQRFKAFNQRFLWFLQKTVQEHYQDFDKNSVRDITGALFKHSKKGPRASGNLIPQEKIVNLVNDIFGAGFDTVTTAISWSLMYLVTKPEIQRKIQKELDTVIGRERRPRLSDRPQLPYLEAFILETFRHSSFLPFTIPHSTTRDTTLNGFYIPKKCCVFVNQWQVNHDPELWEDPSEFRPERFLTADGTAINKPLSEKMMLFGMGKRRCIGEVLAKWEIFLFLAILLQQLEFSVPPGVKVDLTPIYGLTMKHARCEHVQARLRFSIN
T3 sequence (P11712 whole entry): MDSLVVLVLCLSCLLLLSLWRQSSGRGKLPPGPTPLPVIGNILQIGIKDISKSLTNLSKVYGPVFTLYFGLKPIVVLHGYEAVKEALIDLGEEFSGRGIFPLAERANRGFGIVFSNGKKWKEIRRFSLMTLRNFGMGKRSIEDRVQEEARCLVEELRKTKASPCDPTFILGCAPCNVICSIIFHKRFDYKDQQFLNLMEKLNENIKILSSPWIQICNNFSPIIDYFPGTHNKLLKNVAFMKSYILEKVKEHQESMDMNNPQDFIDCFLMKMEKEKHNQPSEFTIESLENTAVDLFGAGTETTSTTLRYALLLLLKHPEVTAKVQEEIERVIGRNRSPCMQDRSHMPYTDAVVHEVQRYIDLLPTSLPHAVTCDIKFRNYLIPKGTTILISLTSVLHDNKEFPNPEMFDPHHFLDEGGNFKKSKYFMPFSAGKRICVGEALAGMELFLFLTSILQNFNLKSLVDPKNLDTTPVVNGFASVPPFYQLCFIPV
T4 sequence (P05181 whole entry): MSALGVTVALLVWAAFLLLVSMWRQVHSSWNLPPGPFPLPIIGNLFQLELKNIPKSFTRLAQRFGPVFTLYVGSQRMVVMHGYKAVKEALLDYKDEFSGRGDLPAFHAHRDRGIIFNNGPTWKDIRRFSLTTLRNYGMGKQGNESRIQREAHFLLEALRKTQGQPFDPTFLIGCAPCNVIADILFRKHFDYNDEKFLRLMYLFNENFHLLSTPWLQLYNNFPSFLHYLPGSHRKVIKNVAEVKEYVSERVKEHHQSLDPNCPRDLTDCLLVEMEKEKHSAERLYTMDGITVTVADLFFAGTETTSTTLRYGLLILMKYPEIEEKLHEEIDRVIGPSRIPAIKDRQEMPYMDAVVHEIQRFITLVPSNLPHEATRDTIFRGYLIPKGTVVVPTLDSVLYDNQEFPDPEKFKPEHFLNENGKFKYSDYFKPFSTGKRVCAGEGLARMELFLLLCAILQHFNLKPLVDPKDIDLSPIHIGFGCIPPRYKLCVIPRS
T1 sequence (P08684 whole entry, canonical isoform): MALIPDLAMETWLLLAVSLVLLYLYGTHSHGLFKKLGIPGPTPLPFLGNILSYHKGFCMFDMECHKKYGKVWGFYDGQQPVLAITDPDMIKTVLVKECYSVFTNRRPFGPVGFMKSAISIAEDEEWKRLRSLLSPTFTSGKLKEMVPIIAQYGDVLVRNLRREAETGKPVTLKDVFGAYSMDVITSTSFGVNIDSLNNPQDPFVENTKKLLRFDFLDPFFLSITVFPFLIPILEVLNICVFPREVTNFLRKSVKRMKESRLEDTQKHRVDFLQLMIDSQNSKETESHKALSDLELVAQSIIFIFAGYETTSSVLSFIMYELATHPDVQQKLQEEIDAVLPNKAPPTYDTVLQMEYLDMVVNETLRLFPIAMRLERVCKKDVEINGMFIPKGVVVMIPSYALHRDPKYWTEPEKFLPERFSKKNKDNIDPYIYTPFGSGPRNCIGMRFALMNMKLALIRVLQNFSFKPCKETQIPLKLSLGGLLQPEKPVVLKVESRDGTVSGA
Chain of Cytochrome P450 2A6 (P11509 whole entry): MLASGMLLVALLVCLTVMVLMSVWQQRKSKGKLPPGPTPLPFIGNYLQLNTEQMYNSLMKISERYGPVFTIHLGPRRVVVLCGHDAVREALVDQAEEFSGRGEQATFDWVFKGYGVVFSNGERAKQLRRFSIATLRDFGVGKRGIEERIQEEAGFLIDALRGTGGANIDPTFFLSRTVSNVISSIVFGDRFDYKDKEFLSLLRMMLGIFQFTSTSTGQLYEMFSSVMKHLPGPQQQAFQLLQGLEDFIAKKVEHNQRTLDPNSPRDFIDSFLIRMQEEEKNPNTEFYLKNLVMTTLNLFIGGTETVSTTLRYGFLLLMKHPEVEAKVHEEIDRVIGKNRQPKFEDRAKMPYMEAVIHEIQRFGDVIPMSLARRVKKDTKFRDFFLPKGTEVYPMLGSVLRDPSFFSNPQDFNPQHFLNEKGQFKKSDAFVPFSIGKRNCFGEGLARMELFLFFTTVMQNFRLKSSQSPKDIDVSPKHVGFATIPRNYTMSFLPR
Chain of Cytochrome P450 2C19 (P33261 whole entry): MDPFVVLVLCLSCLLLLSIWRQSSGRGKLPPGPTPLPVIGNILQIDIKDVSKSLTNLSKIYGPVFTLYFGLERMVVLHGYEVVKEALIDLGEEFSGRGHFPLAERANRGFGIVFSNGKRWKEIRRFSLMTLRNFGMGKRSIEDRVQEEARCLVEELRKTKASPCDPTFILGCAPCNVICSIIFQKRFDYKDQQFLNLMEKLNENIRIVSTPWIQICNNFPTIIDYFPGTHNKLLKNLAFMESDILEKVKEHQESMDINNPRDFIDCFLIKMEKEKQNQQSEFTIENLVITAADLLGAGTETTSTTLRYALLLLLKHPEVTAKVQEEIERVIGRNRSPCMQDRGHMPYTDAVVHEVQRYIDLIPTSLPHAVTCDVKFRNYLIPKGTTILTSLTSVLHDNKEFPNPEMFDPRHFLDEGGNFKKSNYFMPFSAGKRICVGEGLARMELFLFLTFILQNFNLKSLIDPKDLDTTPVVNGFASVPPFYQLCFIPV
Chain of Cytochrome P450 2D6 (P10635 whole entry): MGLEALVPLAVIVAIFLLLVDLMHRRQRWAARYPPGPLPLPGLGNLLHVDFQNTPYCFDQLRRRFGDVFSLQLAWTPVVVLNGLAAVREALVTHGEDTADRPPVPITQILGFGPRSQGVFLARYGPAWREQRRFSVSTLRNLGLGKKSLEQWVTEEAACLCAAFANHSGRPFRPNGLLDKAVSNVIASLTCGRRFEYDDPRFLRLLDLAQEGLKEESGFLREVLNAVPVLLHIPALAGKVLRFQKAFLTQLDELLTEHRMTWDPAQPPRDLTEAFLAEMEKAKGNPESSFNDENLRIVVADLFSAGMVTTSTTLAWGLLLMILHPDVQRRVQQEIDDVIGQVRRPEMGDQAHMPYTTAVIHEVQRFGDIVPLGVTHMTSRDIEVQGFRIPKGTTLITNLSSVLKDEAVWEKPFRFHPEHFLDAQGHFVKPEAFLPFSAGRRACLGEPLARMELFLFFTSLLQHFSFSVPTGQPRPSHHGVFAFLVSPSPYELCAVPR
Chain of Cytochrome P450 2B6 (P20813 whole entry): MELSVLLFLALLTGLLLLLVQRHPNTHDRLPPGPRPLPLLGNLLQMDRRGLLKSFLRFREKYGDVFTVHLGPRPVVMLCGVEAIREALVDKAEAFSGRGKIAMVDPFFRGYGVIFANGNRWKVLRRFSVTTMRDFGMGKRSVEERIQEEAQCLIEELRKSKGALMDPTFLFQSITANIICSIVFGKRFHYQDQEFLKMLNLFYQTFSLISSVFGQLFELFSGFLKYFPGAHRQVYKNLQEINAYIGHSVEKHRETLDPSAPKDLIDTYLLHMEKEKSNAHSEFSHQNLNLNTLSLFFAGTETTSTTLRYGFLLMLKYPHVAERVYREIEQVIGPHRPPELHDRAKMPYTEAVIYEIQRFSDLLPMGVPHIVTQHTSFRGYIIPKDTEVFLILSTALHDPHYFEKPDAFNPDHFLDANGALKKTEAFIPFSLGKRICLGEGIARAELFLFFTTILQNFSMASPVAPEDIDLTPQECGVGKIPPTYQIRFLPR
Chain of Cytochrome P450 2C8 (P10632 whole entry): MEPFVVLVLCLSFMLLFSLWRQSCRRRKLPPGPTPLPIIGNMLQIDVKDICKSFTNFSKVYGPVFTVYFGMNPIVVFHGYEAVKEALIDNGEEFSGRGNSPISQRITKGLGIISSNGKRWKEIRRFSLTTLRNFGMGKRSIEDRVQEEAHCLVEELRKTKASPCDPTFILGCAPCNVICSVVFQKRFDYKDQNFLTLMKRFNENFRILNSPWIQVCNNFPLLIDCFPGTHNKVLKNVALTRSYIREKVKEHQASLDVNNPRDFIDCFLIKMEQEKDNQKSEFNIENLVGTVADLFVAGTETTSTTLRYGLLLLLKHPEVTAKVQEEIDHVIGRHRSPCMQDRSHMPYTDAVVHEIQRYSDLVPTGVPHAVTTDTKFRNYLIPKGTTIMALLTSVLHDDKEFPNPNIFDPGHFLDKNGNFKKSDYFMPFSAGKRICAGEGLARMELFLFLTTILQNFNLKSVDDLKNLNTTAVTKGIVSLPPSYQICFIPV

For the compound `NCCCC[C@H](NC(=O)C(NC(=O)[C@H](Cc1c[nH]c2ccccc12)NC(=O)[C@H](CCCCN)NC(=O)[C@H](CCCCN)NC(=O)[C@H](Cc1c[nH]c2ccccc12)NC(=O)[C@H](Cc1c[nH]c2ccccc12)NC(=O)[C@H](CCCCN)NC(=O)[C@@H](N)CCCCN)C(c1ccccc1)c1ccccc1)C(N)=O` (some centres undefined) (H-KKWWKKW[ξDip]K-NH2), the IC50 is 18.8 µM at Cytochrome P450 3A4 [1]; 26.3 µM on Cytochrome P450 2A6; over 100 µM at Cytochrome P450 1A2 [3]; 8.8 µM at Cytochrome P450 2C9 [4]; 30.9 µM at Cytochrome P450 2E1 [6]; 18.6 µM on Cytochrome P450 2B6. In addition, the concentration for half-maximal inhibition (IC50) at Cytochrome P450 1A2 [7] is 37.9 µM; at Cytochrome P450 2E1 [11], 30 µM; at Cytochrome P450 2C8, 7.9 µM; at Cytochrome P450 2C19, over 100 µM; at Cytochrome P450 2C9 [12], 8.7 µM; at Cytochrome P450 3A4 [14], 12.1 µM. Also, the IC50 on Cytochrome P450 2D6 amounted to 21.9 µM. Moreover, the hepatocyte CLint at 1 µM in [2] worked out at 20 µL/min/1e6 cells. The half-life at 1 µM in series [5] was found to be 1.18 h; in [13], 1.07 h. For the same compound, the blood plasma ratio at 1 h is 2.19 in series [8] and 0.76 in series [19]. Further, the fraction unbound at 20 h in series [9] was over 0.2; in series [16], over 0.08. In [10], the half-life came out at 2.67 h. The Drug uptake in series [15] is 76%; in series [18], 44%. The Drug recovery in series [17] was 131 ng/mL.
